The source made the active and inactive calls. No cut-off for these calls is given here.
Key:
[1] = Quenching activity of the compound assessed as reduction in resorufin fluorescence; type: functional
Method in brief: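 Resorufin at 1 µM and 10 µM measured for fluorescence in the presence of compound at 50 µM.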

[2] = biological target: T1, peroxidase (horseradish peroxidase) (Raphanus sativus, UniProt K7N5L9); test: Inhibition of horse radish peroxidase assessed as residual activity at 50 uM by amplex red dye based fluorescence assay; conditions: horseradish peroxidase (isolated enzyme), probe Amplex Red, read-out: Activity
T1 sequence (K7N5L9 whole entry): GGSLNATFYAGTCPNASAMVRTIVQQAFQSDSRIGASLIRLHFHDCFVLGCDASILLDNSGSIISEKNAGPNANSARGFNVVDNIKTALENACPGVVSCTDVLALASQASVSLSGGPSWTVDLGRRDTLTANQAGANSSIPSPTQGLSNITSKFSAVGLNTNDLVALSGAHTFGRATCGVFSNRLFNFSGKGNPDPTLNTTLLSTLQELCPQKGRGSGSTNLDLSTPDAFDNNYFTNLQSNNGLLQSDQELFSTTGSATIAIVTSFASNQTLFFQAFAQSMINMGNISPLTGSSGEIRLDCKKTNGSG
Method in brief: (§1)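 HRP (0.02 U/mL) given H2O2 20 µM directly as substrate plus Ampliflu Red 20 µM in 50 mM potassium phosphate pH 7.4. Compound at 50 or 5 µM, 1% DMSO; controls DMSO only. Resorufin fluorescence read at ex 535/em 595 nm, 30°C, as remaining HRP activity.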

[3] = biological target: T1, peroxidase (horseradish peroxidase); test: Inhibition of horse radish peroxidase assessed as residual activity at 5 uM by amplex red dye based fluorescence assay; conditions: horseradish peroxidase (isolated enzyme), probe Amplex Red, read-out: Activity; method in brief: as §1
[4] = biological target: T2, Amine oxidase [flavin-containing] A (Homo sapiens, UniProt P21397); test: Inhibition of human membrane bound MAO-A expressed in insect cell membranes assessed as reduction in conversion of kynuramine to 4-hydroxyquinoline by spectrophotometric assay
T2 sequence (P21397 whole entry): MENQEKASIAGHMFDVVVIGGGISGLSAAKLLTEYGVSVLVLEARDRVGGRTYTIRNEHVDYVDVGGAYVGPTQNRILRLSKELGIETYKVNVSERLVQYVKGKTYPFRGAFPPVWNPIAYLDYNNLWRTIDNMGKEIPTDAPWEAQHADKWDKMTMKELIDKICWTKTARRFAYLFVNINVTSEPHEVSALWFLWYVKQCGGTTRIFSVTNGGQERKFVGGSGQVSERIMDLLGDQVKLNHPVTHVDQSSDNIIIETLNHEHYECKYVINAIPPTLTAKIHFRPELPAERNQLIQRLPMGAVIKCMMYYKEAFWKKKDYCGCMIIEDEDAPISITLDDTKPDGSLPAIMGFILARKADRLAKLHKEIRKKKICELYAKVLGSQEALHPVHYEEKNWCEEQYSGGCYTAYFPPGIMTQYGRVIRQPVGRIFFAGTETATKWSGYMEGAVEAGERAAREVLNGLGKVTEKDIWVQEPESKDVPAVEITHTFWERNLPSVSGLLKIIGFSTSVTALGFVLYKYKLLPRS
Method in brief: (§2)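 Human MAO-A or MAO-B expressed in insect cell membranes, diluted 1/4000 (A) or 1/2000 (B). Kynuramine at 2×KM: 60 µM for MAO-A, 30 µM for MAO-B. Assay in 50 mM potassium phosphate pH 7.5, 30°C, 1% DMSO, absorbance at 314 nm. Inhibitor varied over 4 orders of magnitude, up to 100 µM. Linear rates from 8-10 assays fitted by 3-parameter regression with bottom fixed at zero; IC50 ± SE of estimate.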

[5] = Cytotoxicity against CHOK1 cells assessed as reduction in cell viability after 24 hrs by MTT assay; type: cell-based, Cricetulus griseus; conditions: chinese hamster, CHO-K1 cells; read-out: LC50
Method in brief: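 CHO-K1 cells grown as ECACC recommends, seeded 8000 per well; compounds from DMSO stocks diluted in F-12 with 10% FBS and 1% pen/strep (final DMSO at most 0.5%), exposed 24 h. Medium then replaced with 10 µM MTT for about 3 h, formazan dissolved in DMSO, absorbance read at 570 nm (650 nm reference). LC50 from control-subtracted triplicates by four-parameter regression; mean ± SEM of 3 independent runs.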

[6] = biological target: T3, Amine oxidase [flavin-containing] B (Homo sapiens, UniProt P27338); test: Inhibition of human membrane bound MAO-B expressed in insect cell membranes assessed as reduction in conversion of kynuramine to 4-hydroxyquinoline by spectrophotometric assay; method in brief: as §2
T3 sequence (P27338 whole entry): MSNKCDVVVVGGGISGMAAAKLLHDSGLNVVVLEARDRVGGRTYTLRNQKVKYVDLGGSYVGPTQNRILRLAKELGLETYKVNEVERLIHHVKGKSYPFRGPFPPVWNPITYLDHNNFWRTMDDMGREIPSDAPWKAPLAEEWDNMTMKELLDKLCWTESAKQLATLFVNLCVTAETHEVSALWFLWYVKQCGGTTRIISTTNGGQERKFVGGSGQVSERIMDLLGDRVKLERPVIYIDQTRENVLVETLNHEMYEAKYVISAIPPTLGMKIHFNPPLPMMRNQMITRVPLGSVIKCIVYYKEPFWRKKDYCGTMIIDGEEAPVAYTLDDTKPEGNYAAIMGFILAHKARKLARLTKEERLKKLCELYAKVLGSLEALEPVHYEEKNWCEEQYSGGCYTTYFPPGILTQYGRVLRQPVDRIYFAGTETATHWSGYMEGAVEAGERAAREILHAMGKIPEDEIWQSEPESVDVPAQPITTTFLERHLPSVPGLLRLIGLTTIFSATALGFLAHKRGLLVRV

[7] = biological target: Amyloid beta-binding alcohol dehydrogenase (Homo sapiens, UniProt Q2L8D9); test: Inhibition of ABAD (unknown origin) assessed as residual activity at 100 uM using acetoacetyl-CoA in presence of NADH by spectrophotometric assay relative to control
Method in brief: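 Recombinant ABAD at 0.5 µg/mL with NADH 250 µM and acetoacetyl-CoA 120 µM; compound at 100 µM in 1% DMSO, controls with matching DMSO. Buffer 10 mM HEPES, 0.5% gelatin, pH 7.4 at 37°C. NADH consumption read as falling absorbance at 340 nm; reported as % remaining activity ± SEM from two biological repeats, each with three technical repeats.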

[8] = Solubility of the compound at 100 uM; type: physicochemical
Method in brief: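 Compounds checked for solubility in assay buffer at 100 µM.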

[9] = biological target: T2, Amine oxidase [flavin-containing] A; test: Inhibition of human purified MAO-A expressed in insect cell membranes assessed as reduction in conversion of kynuramine to 4-hydroxyquinoline by spectrophotometric assay
[10] = biological target: Peroxidase (Raphanus sativus, UniProt K7N5L9); test: Inhibition of horse radish peroxidase assessed as residual activity by amplex red dye based fluorescence assay; method in brief: as §1
Chain of Peroxidase (K7N5L9 whole entry): as the sequence (K7N5L9 whole entry) above

[11] = Lipophilicity of the compound assessed as capacity factor at pH 3.5 by HPLC analysis; type: physicochemical; conditions: buffer
Method in brief: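 Capacity factor k from gradient HPLC on reversed-phase C18 in acid polar organic mode, pH ~3.5.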

| SMILES | Activity [1] | activity at 50 µM [2] | activity at 5 µM [3] | IC50 ([4]; read-out: IC50) | CC50 at 24 h [5] | IC50 ([6]; read-out: IC50) | Activity [7] | solubility [8] | IC50 ([9]; read-out: IC50) | IC50 [10] | IC50 [9] | K [11] | IC50 [4] | IC50 [6] |
| --- | --- | --- | --- | --- | --- | --- | --- | --- | --- | --- | --- | --- | --- | --- |
| Oc1ccccc1NC(=S)Nc1ccc2[nH]ccc2c1 | inactive | 36.9% | 43.9% | 14 µM | 509 µM | 4 µM | 85% | Soluble | 39 µM | 0.8 µM |  |  |  |  |
| COc1ccc(CNC(=S)Nc2ccc3[nH]ccc3c2)cc1 | inactive | 54.4% | 83.5% |  | 232 µM |  | 88.5% | Soluble |  |  | Not Active |  |  |  |
| Oc1c(Cl)cc(NC(=S)Nc2ccc3[nH]ccc3c2)cc1Cl | inactive | 23.9% | 48.6% | > 100 µM | 523 µM | 17 µM | 39% | Soluble |  | 1.06 µM | Not Active | 3.975 |  |  |
| Oc1ccc(CNC(=S)Nc2ccc3[nH]ccc3c2)cc1O | inactive | 31.2% | 38.3% |  | 471 µM |  | 81.5% | Soluble |  | 0.8 µM | Not Active |  |  |  |
| CC(=O)c1ccc(NC(=S)Nc2ccc3[nH]ccc3c2)cc1 | inactive | 41.8% | 66.3% |  | 154 µM |  | 79.2% | Soluble | 67 µM |  |  |  |  |  |
| OCc1ccc(NC(=S)Nc2ccc3[nH]ccc3c2)cc1 | inactive | 51.4% | 88.2% |  | 1080 µM |  | 84.2% | Soluble |  |  | Not Active |  |  |  |
| O=C(c1ccccc1)c1ccc(NC(=S)Nc2ccc3[nH]ccc3c2)cc1 | inactive | 71.4% | 79.1% |  | 20 µM |  | 80.4% | Soluble |  |  | Not Active |  |  |  |
| Oc1ccc(NC(=S)Nc2ccc3[nH]ccc3c2)cc1 | inactive | 31% | 41.5% | > 100 µM | 848 µM | 17 µM | 90.9% | Soluble |  | 1.01 µM | Not Active |  |  |  |
| S=C(Nc1ccccc1)Nc1ccc2[nH]ccc2c1 | inactive | 46.1% | 81.4% | 57.5 µM | 337 µM | 60 µM | 85.8% | Soluble | > 30 µM |  |  |  |  |  |
| Oc1cc(Cl)ccc1NC(=S)Nc1ccc2[nH]ccc2c1 | inactive | 35.9% | 58.9% | 6.3 µM | 251 µM | 0.3 µM | 76% | Soluble | 39 µM |  |  |  |  |  |
| COc1ccc(NC(=S)Nc2ccc3[nH]ccc3c2)cc1OC | inactive | 41.5% | 61% |  | 797 µM |  | 93.8% | Soluble |  |  | Not Active |  |  |  |
| COC(=O)c1cc(NC(=S)Nc2ccc3[nH]ccc3c2)ccc1O | inactive | 42.2% | 61.2% | > 100 µM | 423 µM | 31 µM | 90% | Soluble |  |  | Not Active |  |  |  |
| Oc1cccc(NC(=S)Nc2ccc3[nH]ccc3c2)c1 | inactive | 50.9% | 81.4% |  | 977 µM |  | 91.6% | Soluble |  |  | Not Active |  |  |  |
| S=C(Nc1ccc(Oc2ccccc2)cc1)Nc1ccc2[nH]ccc2c1 | inactive | 65.6% | 73.1% |  | 36 µM |  | 90.9% | Soluble |  |  | Not Active |  |  |  |
| Cc1ccc(NC(=S)Nc2ccc3[nH]ccc3c2)c(O)c1 | inactive | 36.2% | 47.3% | 24 µM | 370 µM | 3.2 µM | 87.2% | Soluble |  |  | Not Active |  |  |  |
| COc1ccc2nc(NC(=O)Nc3ccccc3)sc2c1 [FRENTIZOLE] |  |  |  |  | 31 µM |  |  |  |  |  | Not Active |  | Not Active | Not Active |
| CCOC(=O)c1ccc(NC(=S)Nc2ccc3[nH]ccc3c2)cc1 | inactive | 36.6% | 65.8% |  | 123 µM |  | 74.6% | Soluble | 71 µM |  |  |  |  |  |
| CC(=O)Nc1ccc(NC(=S)Nc2ccc3[nH]ccc3c2)cc1 | inactive | 39.3% | 68.1% | 70 µM | 1040 µM | 37 µM | 93% | Soluble | 71 µM |  |  |  |  |  |
| S=C(Nc1ccc2[nH]ccc2c1)Nc1cccc2cnccc12 | inactive | 47.9% | 63.3% | 24 µM | > 400 µM | 4 µM | 96.5% | Soluble | 24 µM |  |  |  |  |  |
| S=C(Nc1ccc(Br)cc1)Nc1ccc2[nH]ccc2c1 | inactive | 52.8% | 82% | 23 µM | 220 µM | 58 µM | 83% | Soluble | 5.9 µM |  |  | 4.355 |  |  |
| COc1ccc(NC(=S)Nc2ccc3[nH]ccc3c2)cc1 | inactive | 46.5% | 67.6% | 36 µM | 476 µM | 37 µM | 91.3% | Soluble | 36 µM |  |  |  |  |  |
